Assay results from ChEMBL document CHEMBL1145253, “Synthesis and evaluation of 3D templates based on a taxane skeleton to circumvent P-glycoprotein-associated multidrug resistance of cancer” (Bioorg Med Chem Lett, 2005).
pIC50: −log10 of the molar value.

Assays:
KB-G2 = assay: Inhibitory concentration against KB-G2 cells; details: Homo sapiens
KB 3-1 = assay: Inhibitory concentration against human KB-3-1 cells; type: functional, cell-based
Outline: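 Cytotoxicity IC50 in two human KB lines: KB-G2, a multidrug-resistant line overexpressing P-glycoprotein (Val-185) and resistant to paclitaxel and vinblastine, and its parental drug-sensitive KB-3-1 line as the control. Both lines came from an outside academic lab.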

[1] = target: ATP-dependent translocase ABCB1 (Homo sapiens, UniProt P08183); assay: Michaelis-Menten constant for human P-glycoprotein expressed in Sf9 cells
ATP-dependent translocase ABCB1, sequence (P08183 whole entry): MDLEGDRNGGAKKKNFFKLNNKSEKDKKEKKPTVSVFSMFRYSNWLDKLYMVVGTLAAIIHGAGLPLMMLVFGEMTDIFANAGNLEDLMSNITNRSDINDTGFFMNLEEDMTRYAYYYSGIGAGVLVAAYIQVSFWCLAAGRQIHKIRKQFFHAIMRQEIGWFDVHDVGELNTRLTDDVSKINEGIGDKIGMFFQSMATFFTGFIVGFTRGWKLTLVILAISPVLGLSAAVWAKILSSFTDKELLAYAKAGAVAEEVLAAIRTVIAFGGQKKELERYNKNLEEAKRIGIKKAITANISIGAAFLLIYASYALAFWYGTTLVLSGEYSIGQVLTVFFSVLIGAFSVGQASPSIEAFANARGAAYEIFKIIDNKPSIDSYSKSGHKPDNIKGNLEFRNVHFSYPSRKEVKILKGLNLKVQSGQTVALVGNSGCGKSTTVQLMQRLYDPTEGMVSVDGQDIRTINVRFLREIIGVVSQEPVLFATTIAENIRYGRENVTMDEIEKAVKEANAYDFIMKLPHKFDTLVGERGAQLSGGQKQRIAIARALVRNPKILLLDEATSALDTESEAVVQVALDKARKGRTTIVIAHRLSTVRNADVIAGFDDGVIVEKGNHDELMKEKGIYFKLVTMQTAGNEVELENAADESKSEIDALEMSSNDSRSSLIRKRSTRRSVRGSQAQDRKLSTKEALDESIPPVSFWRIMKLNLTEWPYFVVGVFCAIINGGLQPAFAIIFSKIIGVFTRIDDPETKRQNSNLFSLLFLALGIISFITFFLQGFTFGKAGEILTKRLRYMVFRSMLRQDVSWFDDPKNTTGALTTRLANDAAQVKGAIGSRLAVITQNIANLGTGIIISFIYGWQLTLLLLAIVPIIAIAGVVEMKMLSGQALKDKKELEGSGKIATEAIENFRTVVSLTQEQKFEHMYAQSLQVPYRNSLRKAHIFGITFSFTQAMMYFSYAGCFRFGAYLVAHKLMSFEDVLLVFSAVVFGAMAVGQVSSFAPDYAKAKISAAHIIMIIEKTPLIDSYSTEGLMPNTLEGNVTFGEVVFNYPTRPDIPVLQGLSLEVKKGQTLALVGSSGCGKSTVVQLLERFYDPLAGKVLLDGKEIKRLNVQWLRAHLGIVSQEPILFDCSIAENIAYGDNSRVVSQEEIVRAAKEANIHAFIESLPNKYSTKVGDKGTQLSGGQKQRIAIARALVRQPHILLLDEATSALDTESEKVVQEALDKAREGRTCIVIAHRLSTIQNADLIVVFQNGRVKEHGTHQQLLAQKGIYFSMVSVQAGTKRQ

Row | SMILES | pIC50 (KB-G2) | pIC50 (KB 3-1) | Km [1]
1 | COCOc1cccc2c1[C@@H]1OC(=O)O[C@]13CCC(C)=C(CO2)C3(C)C | < 4.30 | < 4.30 | –
2 | CC1=C2CC(=O)c3ccccc3[C@@H]3OC(=O)O[C@@]3(CC1)C2(C)C | < 4.30 | < 4.30 | –
3 | CC1=C2COc3ccccc3[C@@H]3OC(=O)O[C@@]3(CC1)C2(C)C | < 4.30 | < 4.30 | –
4 | C=C1C2(C)CC[C@]3(OC(=O)O[C@H]3c3c(OCOC)cccc3C2=O)C1(C)C | < 4.30 | < 4.30 | –
5 | COc1ccc(CCN(C)CCCC(C#N)(c2ccc(OC)c(OC)c2)C(C)C)cc1OC (stereo not given) | – | – | 2000 nM
6 | CC(=O)O[C@H]1C(=O)[C@@]2(C)[C@H]([C@H](OC(=O)c3ccccc3)[C@]3(O)C[C@H](OC(=O)[C@H](O)[C@@H](NC(=O)c4ccccc4)c4ccccc4)C(C)=C1C3(C)C)[C@]1(OC(C)=O)CO[C@@H]1C[C@@H]2O [PACLITAXEL] | 6.22 | 8.68 | 700 nM

Further lines, results first:

Row | pIC50 (KB-G2) | pIC50 (KB 3-1) | Km [1] | SMILES
7 | < 4.30 | < 4.30 | – | COCOc1ccc2c(c1)[C@@H]1OC(=O)O[C@]13CCC(C)=C(CO2)C3(C)C
8 | < 4.30 | < 4.30 | – | CC1=C2COCc3ccccc3[C@@H]3OC(=O)O[C@@]3(CC1)C2(C)C
9 | < 4.30 | < 4.30 | – | COCOc1ccc2c(c1)[C@@H]1OC(=O)O[C@]13CCC(C)=C(COC2)C3(C)C
10 | < 4.30 | < 4.30 | – | COCOc1ccc2c(c1)[C@@H]1OC(=O)O[C@]13CCC(C)=C(CC2=O)C3(C)C
